For one series, the target named is PARP-1 (Homo sapiens, UniProt P09874). As to the kind of experiment: PARP-1 radioligand binding assay with [125I]KX1 in OVCAR8 cells. In short, it runs like this: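 OVCAR8 ovarian cancer cells (BRCA1 methylated) seeded at 40,000 cells/well 24 h before the assay. Test compound diluted in RPMI (100 μM–0.064 nM), added with the [125I]KX1 radioligand, equilibrated 1 hr, then washed with PBS. Wells counted on a gamma counter. IC50 from non-linear sigmoidal dose-response fit, n=3; dose ranges were adjusted between repeats.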

A further series relates to P-gp. The following applies: cited from earlier work.
The target in another series is recombinant human P-gp (Homo sapiens, UniProt P08183). As to the kind of experiment: Pgp-Glo assay. Conditions: for Luminescence from unmetabolized ATP (P-gp ATPase stimulation or inhibition): 20 μM compound, 5 mM ATP, 1 hr at 37°C, normalized to Na3VO4.

Read-outs that look alike come from different tables or passages of the source.

PARP-1, sequence (P09874 whole entry): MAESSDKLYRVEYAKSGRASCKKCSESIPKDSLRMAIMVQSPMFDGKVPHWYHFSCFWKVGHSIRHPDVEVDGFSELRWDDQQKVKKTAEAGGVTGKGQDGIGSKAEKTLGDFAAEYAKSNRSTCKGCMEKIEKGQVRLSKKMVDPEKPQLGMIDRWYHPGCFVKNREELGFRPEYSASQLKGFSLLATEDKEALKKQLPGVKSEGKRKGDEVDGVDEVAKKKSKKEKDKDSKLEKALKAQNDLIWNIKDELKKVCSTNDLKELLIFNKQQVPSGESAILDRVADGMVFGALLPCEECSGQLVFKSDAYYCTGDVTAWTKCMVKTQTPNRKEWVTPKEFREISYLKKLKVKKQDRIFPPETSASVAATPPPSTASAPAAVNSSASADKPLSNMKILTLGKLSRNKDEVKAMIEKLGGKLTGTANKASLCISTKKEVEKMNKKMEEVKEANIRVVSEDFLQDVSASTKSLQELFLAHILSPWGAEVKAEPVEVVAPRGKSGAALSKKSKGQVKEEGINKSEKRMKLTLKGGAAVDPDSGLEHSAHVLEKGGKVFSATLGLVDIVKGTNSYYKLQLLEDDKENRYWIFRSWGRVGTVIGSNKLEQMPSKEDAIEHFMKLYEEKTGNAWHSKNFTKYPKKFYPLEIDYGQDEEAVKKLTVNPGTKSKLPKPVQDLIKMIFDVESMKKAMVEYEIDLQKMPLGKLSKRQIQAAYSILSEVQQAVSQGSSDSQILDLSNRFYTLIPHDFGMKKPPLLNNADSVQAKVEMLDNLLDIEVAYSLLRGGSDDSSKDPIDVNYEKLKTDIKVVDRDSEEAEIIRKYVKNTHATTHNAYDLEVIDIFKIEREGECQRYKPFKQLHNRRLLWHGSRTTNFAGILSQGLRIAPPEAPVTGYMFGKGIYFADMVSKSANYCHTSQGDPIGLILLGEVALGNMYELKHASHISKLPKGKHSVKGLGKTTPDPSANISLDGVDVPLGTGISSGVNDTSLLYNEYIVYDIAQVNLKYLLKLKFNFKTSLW
recombinant human P-gp, sequence (P08183 whole entry): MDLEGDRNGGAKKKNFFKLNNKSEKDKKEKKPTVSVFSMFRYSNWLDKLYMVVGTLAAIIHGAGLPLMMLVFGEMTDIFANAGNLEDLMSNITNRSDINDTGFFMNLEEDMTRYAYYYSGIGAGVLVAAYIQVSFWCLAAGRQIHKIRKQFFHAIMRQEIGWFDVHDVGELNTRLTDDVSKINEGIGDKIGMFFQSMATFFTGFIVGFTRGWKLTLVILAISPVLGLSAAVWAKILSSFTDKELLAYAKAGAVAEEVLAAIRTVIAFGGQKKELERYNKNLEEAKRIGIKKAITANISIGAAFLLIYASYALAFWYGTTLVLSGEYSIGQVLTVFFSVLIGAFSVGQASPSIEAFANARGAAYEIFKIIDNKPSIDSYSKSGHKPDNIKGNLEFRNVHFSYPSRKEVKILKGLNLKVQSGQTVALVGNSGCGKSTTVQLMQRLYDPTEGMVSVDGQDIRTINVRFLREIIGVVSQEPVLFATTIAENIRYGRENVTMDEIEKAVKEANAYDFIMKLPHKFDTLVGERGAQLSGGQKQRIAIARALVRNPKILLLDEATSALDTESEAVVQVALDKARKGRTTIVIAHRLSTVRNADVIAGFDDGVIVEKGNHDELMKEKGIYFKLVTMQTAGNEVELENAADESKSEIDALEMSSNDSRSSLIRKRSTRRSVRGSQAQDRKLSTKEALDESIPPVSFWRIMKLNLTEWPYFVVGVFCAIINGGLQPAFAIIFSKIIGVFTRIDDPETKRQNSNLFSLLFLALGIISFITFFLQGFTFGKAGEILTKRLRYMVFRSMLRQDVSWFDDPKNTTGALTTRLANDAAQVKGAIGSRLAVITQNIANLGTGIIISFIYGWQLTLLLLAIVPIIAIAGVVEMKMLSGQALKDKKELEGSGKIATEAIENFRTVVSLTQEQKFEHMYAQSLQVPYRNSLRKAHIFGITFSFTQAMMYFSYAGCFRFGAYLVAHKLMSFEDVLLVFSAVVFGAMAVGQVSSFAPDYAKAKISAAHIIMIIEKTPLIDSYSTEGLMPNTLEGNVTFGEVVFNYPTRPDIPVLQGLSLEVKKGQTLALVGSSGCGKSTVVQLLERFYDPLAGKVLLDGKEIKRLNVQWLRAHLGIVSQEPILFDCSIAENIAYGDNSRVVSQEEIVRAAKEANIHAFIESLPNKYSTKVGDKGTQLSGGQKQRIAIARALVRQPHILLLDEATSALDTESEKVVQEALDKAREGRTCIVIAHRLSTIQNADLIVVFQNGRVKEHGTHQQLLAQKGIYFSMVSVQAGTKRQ

For orientation: IC50 means the concentration at which inhibition is half-maximal. Read a low IC50 as higher potency. As to `O=C(c1cc(Cc2n[nH]c(=O)c3ccccc23)ccc1F)N1CCCC(OCCF)CC1` (stereo not drawn) [Compound 9f, 4-(4-fluoro-3-(4-(2-fluoroethoxy)azepane-1-carbonyl)benzyl)phthalazin-1(2H)-one], the IC50 on PARP-1 is 5.6 ± 1.1 nM. Turning to `O=C(c1cc(Cc2n[nH]c(=O)c3ccccc23)ccc1F)N1CCN(C(=O)C2CC2)CC1` [olaparib], in the series on P-gp, the P-gp substrate status result was “known substrates for P-gp”. In turn, `O=C(c1cc(Cc2n[nH]c(=O)c3ccccc23)ccc1F)N1CCC(c2ccc(F)cc2)CC1` [Compound 11b, 4-(4-fluoro-3-(4-(4-fluorophenyl)piperidine-1-carbonyl)benzyl)phthalazin-1(2H)-one] showed an IC50 at PARP-1 of 1.3 nM. Further, the “Luminescence from unmetabolized ATP (P-gp ATPase stimulation or inhibition)” value on recombinant human P-gp was “increased luminescence”. In the case of `COC1CCN(C(=O)c2cc(Cc3n[nH]c(=O)c4ccccc34)ccc2F)CC1` [Compound 2, AZD2461], the P-gp substrate status result in the series with P-gp is reported as “weak P-gp substrates”; in the series with P-gp (listed as AZD2461), “poor P-gp substrate”.

In turn, `O=C(c1cc(Cc2n[nH]c(=O)c3ccccc23)ccc1F)N1CC[C@@H](OCCF)C1` [Compound 9c, (R)-4-(4-fluoro-3-(3-(2-fluoroethoxy)pyrrolidine-1-carbonyl)benzyl)phthalazin-1(2H)-one] gave a half-inhibitory concentration (IC50) on PARP-1 of 10.1 ± 1.1 nM. Same read-out and setting: next, `O=C(c1cc(Cc2n[nH]c(=O)c3ccccc23)ccc1F)N1CC(OCCF)C1` [Compound 9b, 4-(4-fluoro-3-(3-(2-fluoroethoxy)azetidine-1-carbonyl)benzyl)phthalazin-1(2H)-one]: 7.5 ± 1.1 nM. Same read-out and setting: to `O=C(c1cc(Cc2n[nH]c(=O)c3ccccc23)ccc1F)N1CC[C@H](OCCF)C1` [Compound 9d, (S)-4-(4-fluoro-3-(3-(2-fluoroethoxy)pyrrolidine-1-carbonyl)benzyl)phthalazin-1(2H)-one] belongs 6.8 nM. Turning to `O=C(c1cc(Cc2n[nH]c(=O)c3ccccc23)ccc1F)N1CCC(OCCF)CC1` [Compound 9e, 4-(4-fluoro-3-(4-(2-fluoroethoxy)piperidine-1-carbonyl)benzyl)phthalazin-1(2H)-one], the half-inhibitory concentration (IC50) at PARP-1 was determined as 3.9 ± 1.2 nM. Further, the “Luminescence from unmetabolized ATP (P-gp ATPase stimulation or inhibition)” value on recombinant human P-gp is reported as “increased luminescence”. Besides, the P-gp substrate status result at recombinant human P-gp (authors' conclusion from the P-gp assay) was “weak substrate for P-gp”. For the compound `C[C@]1(c2nc3c(C(N)=O)cccc3[nH]2)CCCN1` [veliparib], the P-gp substrate status result with P-gp was “weak P-gp substrates”. `O=C(c1cc(Cc2n[nH]c(=O)c3ccccc23)ccc1F)N1CC2(CC(OCCF)C2)C1` [Compound 9a, 4-(4-fluoro-3-(6-(2-fluoroethoxy)-2-azaspiro[3.3]heptane-2-carbonyl)benzyl)phthalazin-1(2H)-one] gave a half-inhibitory concentration (IC50) on PARP-1 of 10.7 ± 1.1 nM. For `[Na+].[Na+].[Na+].[O]=[V]([O-])([O-])[O-]` [Na3VO4, reference compound], the “Luminescence from unmetabolized ATP (P-gp ATPase stimulation or inhibition)” value at recombinant human P-gp was “increased luminescence”. As to `C[C@]12CCCN1CC1=NNC(=O)c3cc(F)cc4[nH]c2c1c34` [BGB-290], in the series on P-gp, the P-gp substrate status result was “weak P-gp substrates”. `O=C(c1cc(Cc2n[nH]c(=O)c3ccccc23)ccc1F)N1CC2(C1)CN(c1ccc(F)cc1)C2` [Compound 14, 4-(4-fluoro-3-(6-(4-fluorophenyl)-2,6-diazaspiro[3.3]heptane-2-carbonyl)benzyl)phthalazin-1(2H)-one] came in with an IC50 at PARP-1 of 0.3 nM. For the same compound, the “Luminescence from unmetabolized ATP (P-gp ATPase stimulation or inhibition)” value at recombinant human P-gp is “increased luminescence”. For the compound `O=C(c1cc(Cc2n[nH]c(=O)c3ccccc23)ccc1F)N1CCN(c2ccc(F)cc2)CC1` [Compound 11a, 4-(4-fluoro-3-(4-(4-fluorophenyl)piperazine-1-carbonyl)benzyl)phthalazin-1(2H)-one], the half-maximal inhibitory concentration (IC50) on PARP-1 is 0.6 ± 1.2 nM. As for `O=C(c1cc(Cc2n[nH]c(=O)c3ccccc23)ccc1F)N1CC2(CC(c3ccc(F)cc3)C2)C1` [Compound 17, 4-(4-fluoro-3-(6-(4-fluorophenyl)-2-azaspiro[3.3]heptane-2-carbonyl)benzyl)phthalazin-1(2H)-one], the IC50 at PARP-1 is 2.8 nM. Besides, the “Luminescence from unmetabolized ATP (P-gp ATPase stimulation or inhibition)” value on recombinant human P-gp is given as “increased luminescence”.

These data come from paper PMC6378121 (Bioorganic chemistry, 2018).
